In ChEMBL document CHEMBL1124534, “Synthesis, mechanism of action, and biological evaluation of mitosenes” (1989):
≈ marks a conversion by molar mass, not a printed value.

Columns and labels:
Mus musculus [1] = test: Percentage change in body weight [(day 6 - day 1)/ day 1] for antitumor activity against P388 Leukemia in CD2 mice at fractioned dose treatment of 1 mg/kg; type: functional
In short: (§1)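 Mouse P388 leukemia model. Drugs were given intraperitoneally, either as a single injection or once daily for 9 consecutive days (fractioned schedule). Outcomes were median survival time in days, %T/C, and % body weight change.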

Mus musculus [2] = test: Median survival time in days for antitumor activity against P388 Leukemia in CD2 mice at a single dose treatment of 6 mg/kg; type: functional
In short: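 P388 leukemia-bearing mice were given one intraperitoneal injection. The read-out was median survival time in days, reported alongside %T/C and % body weight change.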

Mus musculus [3] = test: Percent T/C ([…]) for antitumor activity against P388 Leukemia in CD2 mice at fractioned dose treatment of 1 mg/kg; type: functional
In short: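 P388 leukemia mice dosed intraperitoneally once daily for 9 consecutive days. Median survival time (days) and body weight change were recorded. %T/C was based on survival of treated versus control mice.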

Mus musculus [4] = test: Percent change in body weight [(day 6 - day 1)/ day 1] when P388 Leukemic CD2 mice were treated with a compound (6 mg/Kg); type: functional
Mus musculus [5] = test: Body wieght treated/body weight untreated controls of compound (6 mg/kg) was evaluated in vivo for antitumor activity against MAC 16 in female NMRI mice on day 4; type: functional
Mus musculus [6] = test: Relative tumor size on day 28 was reported when compound (2 mg/kg/day) administered to inhibit growth of human tumor xenograft GXF 97 in nude mice; type: functional
In short: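 GXF 97 human gastric xenograft grown subcutaneously in nude mice for 24 days, then mice randomized; treatment began 1 day later. Fractioned ip injections on days 1-4, or single iv injection on day 1; 4-5 mice per group. Tumor size from length and width; relative tumor size (% of controls) read at day 28.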

WiDr = test: In vitro antitumor activity against WiDr colon carcinoma tumor cell line was determined; type: functional; settings: Homo sapiens, read-out: ID50 (the source's name)
In short: (§2)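 Cell growth inhibition in vitro measured by the PIT method, with mitomycin C as positive reference.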

Mus musculus [7] = test: Percent T/C ([…]) for antitumor activity against P388 Leukemia in CD2 mice at fractioned dose treatment of 3 mg/kg; type: functional; in short: as §1
Mus musculus [8] = test: Ability of administered compound (2 mg/kg/day) to inhibit growth of human tumor xenograft GXF 97 was assessed on day 21 in nude mice
Mus musculus [9] = test: Mean relative body weight change of treated / mean relative body weight change of control when compound (2 mg/kg/day) administered to inhibit growth of human tumor xenograft GXF 97 was reported at day 21 in nude mice; type: functional
Mus musculus [10] = test: Ability of administered compound (2 mg/kg/day) to inhibit growth of human tumor xenograft GXF 97 was assessed on day 14 in nude mice
Mus musculus [11] = test: Compound (40 mg/Kg) was evaluated in vivo for antitumor activity against MAC 16 in female NMRI mice on day 29 and ratio of tumor weight of treated to that of control was determined; type: functional
Mus musculus [12] = test: Mean relative body weight change of treated / mean relative body weight change of control when compound (2 mg/kg/day) administered to inhibit growth of human tumor xenograft GXF 97 was reported at day 28 in nude mice; type: functional
Mus musculus [13] = test: Percent inhibition of compound (50 mg/Kg) was evaluated in vivo for antitumor activity against MAC 13 in female NMRI mice on day 29; type: functional
In short: (§3)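 MAC 13 in female NMRI mice. Drugs were given in arachis oil BP by ip route on day 2 or day 29. % inhibition was derived from treated/untreated control tumor weight (volume); a negative value indicates stimulation.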

Mus musculus [14] = test: Percent inhibition of compound (6 mg/kg) was evaluated in vivo for antitumor activity against MAC 13 in female NMRI mice on day 2; type: functional; in short: as §3
Mus musculus [15] = test: Compound (40 mg/Kg) was evaluated in vivo for antitumor activity against MAC 16 in female NMRI mice on day 12 and ratio of tumor weight of treated to that of control was determined; type: functional
Mus musculus [16] = test: Percentage change in body weight [(day 6 - day 1)/ day 1] for antitumor activity against P388 Leukemia in CD2 mice at fractioned dose treatment of 3 mg/kg; type: functional; in short: as §1
Mus musculus [17] = test: Median survival time in days for antitumor activity against P388 Leukemia in CD2 mice at fractioned dose treatment of 3 mg/kg; type: functional
In short: (§4)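 P388 leukemia-bearing mice were dosed intraperitoneally once daily for 9 consecutive days (fractioned schedule). The read-out was median survival time in days, reported alongside %T/C and % body weight change.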

L1210 = test: In vitro antitumor activity against L1210 lymphocytic leukemia tumor cell line was determined; type: functional; settings: Mus musculus, read-out: ID50 (the source's name)
In short: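 Inhibition of L1210 leukemia colony formation in vitro, with mitomycin C as positive reference.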

Mus musculus [18] = test: Ability of intravenously administered compound (2 mg/kg, single dose) to inhibit growth of human tumor xenograft GXF 97 was assessed on day 28 in nude mice
Mus musculus [19] = test: Mean relative body weight change of treated / mean relative body weight change of control when compound (2 mg/kg/day) administered to inhibit growth of human tumor xenograft GXF 97 was reported at day 14 in nude mice; type: functional
Mus musculus [20] = test: Percent T/C ([…]) for antitumor activity against P388 Leukemia in CD2 mice at a single dose treatment of 6 mg/kg; type: functional
In short: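 P388 leukemia mice given a single intraperitoneal injection. Median survival time (days) and body weight change were recorded. %T/C was derived from the survival of treated versus control mice.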

A204 = test: In vitro antitumor activity against A204 rhabdomyosarcoma tumor cell line was determined; type: functional; settings: Homo sapiens, read-out: ID50 (the source's name); in short: as §2
Mus musculus [21] = test: Median survival time in days for antitumor activity against P388 Leukemia in CD2 mice at fractioned dose treatment of 1 mg/kg; type: functional; in short: as §4
Mus musculus [22] = test: Compound (6 mg/Kg) was evaluated in vivo for antitumor activity against MAC 13 in female NMRI mice on day 2 and ratio of tumor weight of treated to that of control was determined
Mus musculus [23] = test: Body wieght treated/body weight untreated controls of compound (6 mg/kg) was evaluated in vivo for antitumor activity against MAC 16 in female NMRI mice on day 12; type: functional
Mus musculus [24] = test: Compound (6 mg/Kg) was evaluated in vivo for antitumor activity against MAC 16 in female NMRI mice on day 4 and ratio of tumor weight of treated to that of control was determined; type: functional

CO[C@@]12[C@H](COC(N)=O)C3=C(C(=O)C(C)=C(N)C3=O)N1C[C@@H]1N[C@@H]12 [MITOMYCIN]
BWC (Mus musculus [1]): -5.4%
MST (Mus musculus [2]): 21 days
T/C (Mus musculus [3]): 309%
BWC (Mus musculus [4]): -18.1%
BW (Mus musculus [5]): 106%
Relative TS (Mus musculus [6]): 17%
IC50 (WiDr): 0.031 µg/mL (≈ 0.0927 µM)
T/C (Mus musculus [7]): 191%
T/C (Mus musculus [8]): 4.1%
BWC (Mus musculus [9]): 108.5%
T/C (Mus musculus [10]): 9.9%
T/C (Mus musculus [11]): 7.4%
BWC (Mus musculus [12]): 108.4%
I (Mus musculus [13]): 92.6%
I (Mus musculus [14]): 88.4%
T/C (Mus musculus [15]): 81%
BWC (Mus musculus [16]): -8%
MST (Mus musculus [17]): 21 days
IC50 (L1210): 0.031 µg/mL (≈ 0.0927 µM)
T/C (Mus musculus [18]): 2.6%
BWC (Mus musculus [19]): 108.9%
T/C (Mus musculus [20]): 191%
IC50 (A204): 0.02 µg/mL (≈ 0.0598 µM)
MST (Mus musculus [21]): 34 days
T/C (Mus musculus [22]): 11.6%
BW (Mus musculus [23]): 96%
T/C (Mus musculus [24]): 60%
